Several values for one entry are separate records, joined by “and”; a condition that tells them apart may be missing. Equal values may be shown once.
Key:
[1] = target: T1, BRD4(2) (Homo sapiens, UniProt O60885); assay: isothermal titration calorimetry; format: binding
[2] = tested on: MLL-CBP immortalized murine bone marrow cells; assay: clonogenic growth and replating in methylcellulose; format: cell-based, mouse; settings: more apparent upon re-plating
Method in brief: (§1)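 Methylcellulose colony formation with serial re-plating, using either MLL-CBP immortalized murine bone marrow progenitors or MLL-AF9 leukemic blasts treated with test compound. Colonies are expressed as mean percentage of vehicle-treated ±SD, n=2; ANOVA with Dunnett multiple comparison.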

[3] = tested on: primary murine MLL-AF9+ leukemic blasts; assay: clonogenic re-plating assay in methylcellulose; format: cell-based, mouse
Method in brief: as §1

[4] = tested on: KASUMI-1, MOLM13 and SEM cells; assay: WST1 proliferation/survival assay, single agents and combinations; format: cell-based, human; settings: for activity alone in WST1 assay: single agent, different for each cell line
[5] = target: isolated CBP bromodomain (Homo sapiens, UniProt Q92793); assay: NanoBRET, NanoLuc CBP bromodomain / Halo-tagged Histone H3.3; format: cell-based; settings: read-out: cellular IC50, construct containing the bromodomain only
[6] = tested on: primary murine MLL-AF9+ leukemic blasts; assay: WST1 cytotoxicity assay; format: cell-based, mouse
Method in brief: (§2)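 WST1 cytotoxicity assay. Cells were murine bone marrow cells immortalized by retroviral MLL-CBP expression, or MLL-AF9 leukemic blasts isolated from mice transplanted with bone marrow retrovirally expressing that oncogene. Signal was expressed as mean percentage of vehicle-treated cells ±SD, n=4; ANOVA with Dunnett multiple comparison.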

[7] = target: T2, CBP bromodomain (Homo sapiens, UniProt Q92793); format: binding; settings: read-out: dissociation constant (KD); ITC, in solution
[8] = tested on: MOLM13 cells; assay: WST1 proliferation/survival assay, combination; format: cell-based, human; settings: combination with doxorubicin
[9] = tested on: 12 stimulated primary human co-cultured cell types; assay: BioMAP panel of stimulated primary co-cultured cell types; format: cell-based
Method in brief: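 BioMAP profiling in four human haematopoietic co-culture systems, each treated with test compound: Sag and LPS (peripheral blood mononuclear cells with venular endothelial cells), BT (B cells with peripheral blood mononuclear cells), and IMphg (venular endothelial cells with M1 macrophages). Marker protein read-outs were monitored.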

[10] = target: α1A (Homo sapiens, UniProt P35348); settings: both stereoisomers; low µM region
[11] = tested on: 5HT1; settings: both stereoisomers; low µM region
[12] = target: full-length GFP-BRD4 (Homo sapiens, UniProt O60885); assay: NanoBRET, full-length BRD4; format: cell-based
[13] = target: p300 (Homo sapiens, UniProt Q09472); assay: ChIP-PCR of p300 occupancy at TNFSF13B and ID2; format: cell-based; settings: KASUMI-1, 3 µM
[14] = tested on: 41 other members of the human bromodomain family; assay: temperature shift assay, selectivity panel; format: binding; settings: 41 other bromodomains
[15] = tested on: 12 human cell lines that form visible colonies in methylcellulose; assay: clonogenic growth in methylcellulose, human leukemic cell line panel; format: cell-based; settings: all 12 colony-forming human leukemic lines
[16] = tested on: MLL-AF9+ AML cells; assay: cell surface marker expression after liquid culture exposure; format: cell-based, mouse; settings: 5 µM, 3 days
[17] = target: T3, full-length CBP (Homo sapiens, UniProt Q92793); format: cell-based; settings: GFP-tagged full-length CBP
[18] = tested on: primary blast cells from AML patients; assay: clonogenic growth of primary cells in methylcellulose; format: cell-based, human; settings: five AML patients
Method in brief: (§3)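 Primary human cells were grown in methylcellulose with test compound: CD34+ cells from healthy donors (n=3) or AML patient blasts (n=5). Colonies and cell numbers are expressed as mean percentage of vehicle-treated ±SD; ANOVA with Dunnett. Morphology was assessed by Giemsa-Wright stain after DMSO or 5 µM treatment.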

[19] = target: T1, BRD4(2); assay: temperature shift assay; format: binding; settings: second bromodomain of BRD4
[20] = tested on: MLL-CBP immortalized murine bone marrow cells; assay: WST1 cytotoxicity assay; format: cell-based, mouse; settings: significant cytotoxicity only at high concentrations and prolonged exposure
Method in brief: as §2

[21] = tested on: KASUMI-1 cells; assay: cell cycle analysis by flow cytometry; format: cell-based, human; settings: day 2 and 3, more pronounced at day 6
[22] = tested on: MOLM13; assay: clonogenic growth in methylcellulose; format: cell-based, human; settings: dose dependent
Method in brief: (§4)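 Human leukemic cell lines were plated in methylcellulose with different doses of test compound, and colony growth was scored. Counts are mean percentage of vehicle-treated ±SD, n=3; ANOVA with Dunnett multiple comparison.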

[23] = tested on: peripheral CD34+ cells from healthy donors; assay: clonogenic growth of primary cells in methylcellulose; format: cell-based, human; settings: three healthy donors
Method in brief: as §3

[24] = pharmacokinetic study; format: in vivo; settings: mice
[25] = tested on: KASUMI-1; assay: clonogenic growth in methylcellulose; format: cell-based, human; settings: dose dependent
Method in brief: as §4

[26] = tested on: MLL-AF9+ AML cells; assay: transplantation of pre-treated MLL-AF9+ AML cells into secondary recipients; format: in vivo, mice; settings: cells pre-treated 5 µM 3 days; 5-50 x 10^3 cells transplanted
Method in brief: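 Leukemic blasts were taken from mice that developed AML after transplantation of bone marrow retrovirally expressing MLL-AF9. Blasts were treated ex vivo with 5 µM test compound or DMSO for 3 days. Limiting doses (50 000, 10 000, 5 000, 500 cells) went into irradiated syngeneic secondary recipients, n=4/5 per group. Disease-free survival was compared by log-rank (Mantel-Cox) test.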

[27] = target: T2, CBP bromodomain; assay: temperature shift assay; format: binding
[28] = tested on: bromodomains of the BET family members; assay: BLI selectivity screen, panel of 42 bromodomains; format: binding; settings: only BET family identified among 42 bromodomains
[29] = target: CBP (Homo sapiens, UniProt Q92793); settings: BLI
[30] = tested on: MLL-AF9 expressing blasts; assay: extreme limiting dilution analysis; format: cell-based, mouse; settings: 5µM for 3 days; vehicle 1/2.3
Method in brief: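 MLL-AF9 leukemic blasts from diseased mice were exposed ex vivo to 5 µM test compound or DMSO for 3 days, then plated at limiting dilution (highest dose 10 cells). A limiting dilution model fitted on a log-fraction plot gave stem cell frequency with 95% confidence intervals. Groups were compared by an overall chi-square test.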

[31] = target: BRD4(1) (Homo sapiens, UniProt O60885); assay: isothermal titration calorimetry; format: binding
[32] = target: p300 bromodomain (Homo sapiens, UniProt Q09472); assay: isothermal titration calorimetry; format: binding; settings: read-out: dissociation constant (KD); ITC, in solution
[33] = target: T3, full-length CBP; format: cell-based; settings: NanoBRET dose response
[34] = tested on: SEM cells; assay: clonogenic growth in methylcellulose; format: cell-based, human; settings: dose dependent
Method in brief: as §4

[35] = tested on: KASUMI-1 cells; assay: apoptosis, 7-AAD/AnnexinV staining; format: cell-based, human; settings: prolonged exposure, day 5, liquid culture
[36] = target: T2, CBP bromodomain; settings: read-out: IC50 displacing H3K56ac from the CBP binding site; AlphaScreen, H3K56ac peptide
[37] = target: H3K56ac peptide; assay: ITC
[38] = tested on: CBP/p300 HAT activity; settings: cited from earlier work

T2 sequence (Q92793 1085-1192 limits assumed): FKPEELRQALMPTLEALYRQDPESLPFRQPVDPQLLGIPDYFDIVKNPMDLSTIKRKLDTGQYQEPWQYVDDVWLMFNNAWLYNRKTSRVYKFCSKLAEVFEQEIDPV
Sequence of p300 (Q09472 whole entry): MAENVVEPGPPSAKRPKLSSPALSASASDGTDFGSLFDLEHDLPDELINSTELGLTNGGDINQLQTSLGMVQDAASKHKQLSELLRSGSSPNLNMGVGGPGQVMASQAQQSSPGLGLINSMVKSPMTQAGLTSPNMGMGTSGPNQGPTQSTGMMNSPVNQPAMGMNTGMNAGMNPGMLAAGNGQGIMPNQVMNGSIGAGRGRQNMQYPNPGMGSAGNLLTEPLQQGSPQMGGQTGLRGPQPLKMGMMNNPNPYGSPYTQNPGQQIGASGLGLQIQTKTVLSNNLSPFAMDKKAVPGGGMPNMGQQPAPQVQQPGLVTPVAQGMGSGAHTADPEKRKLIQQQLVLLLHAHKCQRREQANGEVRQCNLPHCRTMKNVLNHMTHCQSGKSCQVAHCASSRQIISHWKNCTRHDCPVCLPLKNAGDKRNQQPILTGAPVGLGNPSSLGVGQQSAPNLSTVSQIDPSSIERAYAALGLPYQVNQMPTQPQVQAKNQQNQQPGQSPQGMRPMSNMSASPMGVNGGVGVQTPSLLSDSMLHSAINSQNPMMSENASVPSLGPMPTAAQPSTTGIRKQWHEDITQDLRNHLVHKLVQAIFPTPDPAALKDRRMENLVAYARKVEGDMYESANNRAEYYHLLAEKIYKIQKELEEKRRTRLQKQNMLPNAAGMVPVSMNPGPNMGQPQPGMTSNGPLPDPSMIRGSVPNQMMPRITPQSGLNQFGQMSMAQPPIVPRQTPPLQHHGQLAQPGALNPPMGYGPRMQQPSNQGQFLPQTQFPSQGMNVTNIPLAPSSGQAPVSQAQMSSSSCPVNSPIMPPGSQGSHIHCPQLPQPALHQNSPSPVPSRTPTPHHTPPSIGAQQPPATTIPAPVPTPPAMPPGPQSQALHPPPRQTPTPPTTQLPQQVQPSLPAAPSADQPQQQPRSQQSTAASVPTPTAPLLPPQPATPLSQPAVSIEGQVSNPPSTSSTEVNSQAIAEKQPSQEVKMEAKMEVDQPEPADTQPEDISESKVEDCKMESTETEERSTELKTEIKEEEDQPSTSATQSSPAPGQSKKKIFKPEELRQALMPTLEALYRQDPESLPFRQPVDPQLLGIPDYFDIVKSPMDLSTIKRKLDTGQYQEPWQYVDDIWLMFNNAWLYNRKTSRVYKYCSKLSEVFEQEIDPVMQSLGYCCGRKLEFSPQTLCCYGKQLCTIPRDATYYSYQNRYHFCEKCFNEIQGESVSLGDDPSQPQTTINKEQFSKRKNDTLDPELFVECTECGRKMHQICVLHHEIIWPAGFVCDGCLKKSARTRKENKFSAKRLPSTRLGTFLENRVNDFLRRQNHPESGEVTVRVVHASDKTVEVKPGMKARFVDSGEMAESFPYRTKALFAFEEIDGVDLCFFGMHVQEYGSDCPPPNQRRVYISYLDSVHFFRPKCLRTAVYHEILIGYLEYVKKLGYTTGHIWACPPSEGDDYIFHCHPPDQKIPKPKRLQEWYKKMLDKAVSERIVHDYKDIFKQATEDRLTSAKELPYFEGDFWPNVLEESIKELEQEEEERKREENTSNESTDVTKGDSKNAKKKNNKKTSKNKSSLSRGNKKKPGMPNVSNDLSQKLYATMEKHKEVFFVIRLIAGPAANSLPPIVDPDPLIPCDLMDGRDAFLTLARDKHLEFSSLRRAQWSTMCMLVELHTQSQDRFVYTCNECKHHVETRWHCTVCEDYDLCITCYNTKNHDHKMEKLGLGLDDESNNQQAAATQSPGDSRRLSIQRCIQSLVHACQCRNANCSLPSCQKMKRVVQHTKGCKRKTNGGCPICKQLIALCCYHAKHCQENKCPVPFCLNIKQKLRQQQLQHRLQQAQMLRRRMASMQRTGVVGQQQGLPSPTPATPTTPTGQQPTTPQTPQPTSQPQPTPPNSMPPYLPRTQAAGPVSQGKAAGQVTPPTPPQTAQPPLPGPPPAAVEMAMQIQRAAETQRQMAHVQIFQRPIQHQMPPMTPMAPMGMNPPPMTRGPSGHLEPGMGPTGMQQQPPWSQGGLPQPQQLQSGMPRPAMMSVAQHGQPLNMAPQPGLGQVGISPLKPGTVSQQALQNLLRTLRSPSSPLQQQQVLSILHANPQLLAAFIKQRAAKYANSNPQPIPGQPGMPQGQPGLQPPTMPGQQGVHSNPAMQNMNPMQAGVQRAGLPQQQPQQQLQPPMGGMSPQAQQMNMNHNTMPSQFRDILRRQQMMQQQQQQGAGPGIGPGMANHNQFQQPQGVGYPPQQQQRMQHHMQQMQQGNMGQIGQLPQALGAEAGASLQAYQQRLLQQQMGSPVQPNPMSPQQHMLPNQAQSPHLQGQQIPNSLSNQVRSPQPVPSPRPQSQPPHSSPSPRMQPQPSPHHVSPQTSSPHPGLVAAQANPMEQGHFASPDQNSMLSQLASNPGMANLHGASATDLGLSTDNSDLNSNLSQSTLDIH
T3 sequence (Q92793 whole entry): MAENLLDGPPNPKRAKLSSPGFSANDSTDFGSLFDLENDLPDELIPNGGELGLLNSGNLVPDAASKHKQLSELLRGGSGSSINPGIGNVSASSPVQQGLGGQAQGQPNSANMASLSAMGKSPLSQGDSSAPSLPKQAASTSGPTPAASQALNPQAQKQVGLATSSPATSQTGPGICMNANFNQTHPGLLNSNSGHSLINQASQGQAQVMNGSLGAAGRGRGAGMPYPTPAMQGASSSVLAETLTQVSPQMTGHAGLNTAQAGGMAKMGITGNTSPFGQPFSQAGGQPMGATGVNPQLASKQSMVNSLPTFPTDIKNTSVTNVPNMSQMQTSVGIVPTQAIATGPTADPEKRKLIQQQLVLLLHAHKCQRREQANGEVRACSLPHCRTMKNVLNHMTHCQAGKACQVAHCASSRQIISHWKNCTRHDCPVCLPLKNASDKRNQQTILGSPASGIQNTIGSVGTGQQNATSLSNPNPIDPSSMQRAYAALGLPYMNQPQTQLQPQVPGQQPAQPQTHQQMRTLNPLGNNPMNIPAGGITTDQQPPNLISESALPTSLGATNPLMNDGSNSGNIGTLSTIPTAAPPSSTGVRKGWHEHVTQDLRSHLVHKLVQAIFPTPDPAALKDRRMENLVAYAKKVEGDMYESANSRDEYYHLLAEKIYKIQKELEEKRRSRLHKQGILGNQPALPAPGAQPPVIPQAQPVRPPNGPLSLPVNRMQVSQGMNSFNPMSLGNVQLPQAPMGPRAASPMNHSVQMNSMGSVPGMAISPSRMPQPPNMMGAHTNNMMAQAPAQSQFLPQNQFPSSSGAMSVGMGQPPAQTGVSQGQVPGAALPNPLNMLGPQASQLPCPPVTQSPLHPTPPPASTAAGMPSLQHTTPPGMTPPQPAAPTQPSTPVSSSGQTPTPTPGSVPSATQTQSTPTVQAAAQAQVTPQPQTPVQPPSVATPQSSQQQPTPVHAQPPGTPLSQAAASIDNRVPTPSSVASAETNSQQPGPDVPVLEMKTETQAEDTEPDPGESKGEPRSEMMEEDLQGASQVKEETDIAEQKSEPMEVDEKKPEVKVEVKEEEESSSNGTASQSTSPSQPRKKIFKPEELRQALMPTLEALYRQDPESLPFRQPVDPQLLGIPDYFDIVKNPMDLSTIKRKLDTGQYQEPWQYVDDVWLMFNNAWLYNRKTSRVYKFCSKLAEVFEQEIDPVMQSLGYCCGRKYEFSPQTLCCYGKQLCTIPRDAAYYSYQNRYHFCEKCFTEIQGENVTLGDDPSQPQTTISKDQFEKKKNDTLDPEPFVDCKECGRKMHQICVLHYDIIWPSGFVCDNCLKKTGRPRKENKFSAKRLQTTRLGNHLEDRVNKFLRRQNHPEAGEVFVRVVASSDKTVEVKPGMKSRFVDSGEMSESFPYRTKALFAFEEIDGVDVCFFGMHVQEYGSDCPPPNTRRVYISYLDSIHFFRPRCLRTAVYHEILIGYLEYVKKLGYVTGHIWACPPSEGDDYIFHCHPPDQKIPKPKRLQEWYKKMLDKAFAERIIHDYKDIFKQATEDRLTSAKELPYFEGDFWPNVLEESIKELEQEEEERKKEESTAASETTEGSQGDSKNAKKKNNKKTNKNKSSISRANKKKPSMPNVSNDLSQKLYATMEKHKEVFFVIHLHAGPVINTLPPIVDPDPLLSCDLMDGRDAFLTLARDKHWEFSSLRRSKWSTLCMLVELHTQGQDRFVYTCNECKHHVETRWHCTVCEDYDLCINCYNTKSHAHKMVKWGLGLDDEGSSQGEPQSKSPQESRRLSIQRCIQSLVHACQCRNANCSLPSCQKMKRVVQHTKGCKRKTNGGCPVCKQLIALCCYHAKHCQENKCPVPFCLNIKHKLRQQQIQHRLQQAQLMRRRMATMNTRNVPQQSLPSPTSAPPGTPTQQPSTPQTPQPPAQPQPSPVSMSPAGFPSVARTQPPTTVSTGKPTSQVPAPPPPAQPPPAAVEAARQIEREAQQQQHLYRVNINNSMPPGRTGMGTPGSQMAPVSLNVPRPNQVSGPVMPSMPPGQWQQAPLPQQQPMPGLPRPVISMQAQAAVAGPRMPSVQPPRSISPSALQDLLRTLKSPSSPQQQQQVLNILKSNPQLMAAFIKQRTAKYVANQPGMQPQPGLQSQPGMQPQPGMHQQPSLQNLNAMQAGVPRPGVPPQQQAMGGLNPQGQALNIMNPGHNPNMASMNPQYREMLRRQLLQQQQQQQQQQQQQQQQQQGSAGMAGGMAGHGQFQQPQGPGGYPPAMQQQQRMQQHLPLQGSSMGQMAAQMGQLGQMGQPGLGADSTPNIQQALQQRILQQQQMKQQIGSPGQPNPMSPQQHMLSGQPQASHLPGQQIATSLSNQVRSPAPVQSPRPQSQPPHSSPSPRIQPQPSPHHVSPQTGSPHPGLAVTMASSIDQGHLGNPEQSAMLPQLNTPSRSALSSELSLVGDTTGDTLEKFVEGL
Sequence of CBP (Q92793 1085-1192 limits assumed): as the sequence (Q92793 1085-1192 limits assumed) above
Sequence of isolated CBP bromodomain (Q92793 1085-1192 limits assumed): as above
Sequence of p300 bromodomain (Q09472 1049-1156 limits assumed): as the sequence (Q92793 1085-1192 limits assumed) above, with N47S, V73I, F93Y, A98S counted along it

CCC(=O)N1CCOc2c(cc(-c3ccc(OC)c(OC)c3)cc2OC[C@H]2CCCN(C)C2)C1 [I-CBP112]
fold selectivity ([1]; CBP over BRD4(2), from ITC KDs): 132 fold | Kd ([1]; ITC): 20 µM | clonogenic growth [2]: significantly reduced | self-renewal in clonogenic re-plating [3]: significantly impaired | synergy (Chou-Talalay) ([4]; combination with JQ1): strong synergy | synergy (Chou-Talalay) ([4]; combination with doxorubicin, except MOLM13): strong synergy | IC50 [5]: 0.6 ± 0.05 µM | cytotoxicity [6]: without significant cytotoxicity | Kd [7]: 0.151 ± 0.006 µM | synergism [8]: less pronounced | expression level of CCL2 [9]: no effect | expression level of Selectin (CD62) [9]: no effect | expression of IL10 [9]: down-regulated | expression of VCAM1/CD106 [9]: down-regulated | secreted IgG [9]: up-regulated | interaction in selectivity panel [10]: weak interaction | interaction in selectivity panel [11]: weak interaction | displacement of full-length BRD4 [12]: No displacement | displacement of p300 from chromatin ([13]; 8h): did not see significant displacement | p300 occupancy ([13]; 4 days, vs DMSO): increased p300 occupancy | ΔTm values [14]: low | clonogenic growth [15]: significantly reduced | c-Kit/CD117 expression [16]: slightly decreased | granulocyte marker Gr-1 expression [16]: slightly decreased | FRAP recovery times [17]: did not lead to decreased recovery times | number of colonies and cells in MC [18]: dose dependent reduction | ΔTm [19]: 0.6 °C | cell survival [20]: did not affect cell survival | cell cycle effect [21]: prominent G1 arrest | clonogenic growth [22]: significantly impaired | colony number in MC [23]: did not affect | AUC ([24]; IP 3 mg/kg): 384 ng/h/mL | half-life ([24]; IP 3 mg/kg): 36 ± 6 min | mean Cmax ([24]; IP 3 mg/kg): 0.59 µg/mL | bioavailability F% ([24]; IP vs IV, (AUCt/Dip)/(AUC∞/Div)): 114 ± 63% | blood clearance ([24]; IV 1.2 mg/kg): high | volume distribution ([24]; IV 1.2 mg/kg): moderate | Cmax ([24]; read-out: mean Cmax, IP 3 mg/kg, n=3): 1.26 ± 0.74 µM | clonogenic growth [25]: significantly impaired | time of disease development in recipient mice [26]: significantly later | ΔTm (stabilization of melting temperature) [27]: 7.8 ºC | off-target activity in BLI screen [28]: weak off-target activity | Kd [29]: 0.142 µM | estimated stem cell frequency [30]: significant decrease and 1/13 | fold selectivity ([31]; CBP over BRD4(1), from ITC KDs): 37 fold | Kd ([31]; ITC): 5.6 µM | Kd [32]: 0.167 ± 0.008 µM | effect on recruitment of full-length CBP to chromatin [33]: no significant effect | clonogenic growth [34]: significantly impaired | apoptosis [35]: signs of apoptosis | IC50 [36]: 0.17 µM

CBP bromodomain (domain or fragment)
Kd [37]: 13.8 µM

Cc1sc2c(c1C)C(c1ccc(Cl)cc1)=N[C@@H](CC(=O)OC(C)(C)C)c1nnc(C)n1-2 [JQ1, reference compound]
activity alone in WST1 assay [4]: low nM activity | expression of IL10 [9]: down-regulated | expression of VCAM1/CD106 [9]: down-regulated | secreted IgG [9]: strongly down-regulated

CC1=NN(c2ccc(C(=O)O)cc2)C(=O)/C1=C\c1ccc(-c2cc(C)c(C)cc2[N+](=O)[O-])o1 [C646]
HAT inhibitory activity [38]: low µM activity

COc1cccc2c1C(=O)c1c(O)c3c(c(O)c1C2=O)C[C@@](O)(C(=O)CO)C[C@@H]3O[C@H]1C[C@H](N)[C@H](O)[C@H](C)O1 [doxorubicin, reference compound]
activity alone in WST1 assay [4]: low nM activity

— article PMC4948672 (Cancer research, 2015)
